Reference: ChEMBL document CHEMBL1158355, “Novel pyridazine derivatives: Synthesis and antimicrobial activity evaluation” (2009)

Assays:
Format in all cases: functional
Enterococcus faecalis = assay: Antibacterial activity against Streptococcus faecalis at 20 mg/mL by agar diffusion method
Outline: (§1)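 Agar diffusion assay with test solutions at 20 mg/mL in DMSO, run alongside tetracycline as reference. Read-out is the diameter of the inhibition zone in mm, reported as an average.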

Pseudomonas aeruginosa = assay: Antibacterial activity against Pseudomonas aeruginosa at 20 mg/mL by agar diffusion method; outline: as §1
Escherichia coli = assay: Antibacterial activity against Escherichia coli at 20 mg/mL by agar diffusion method; outline: as §1
Staphylococcus aureus = assay: Antibacterial activity against Staphylococcus aureus at 20 mg/mL by agar diffusion method; outline: as §1

SMILES | diameter of the inhibition zone (DIZ) (Enterococcus faecalis) | diameter of the inhibition zone (DIZ) (Pseudomonas aeruginosa) | diameter of the inhibition zone (DIZ) (Escherichia coli) | diameter of the inhibition zone (DIZ) (Staphylococcus aureus)
COc1ccccc1Cc1cc(-c2ccc(Cl)cc2)n[nH]/c1=N/N=C/c1ccc(OCCOc2ccc(C=O)cc2OC)c(OC)c1 | 12 mm | 13 mm | 13 mm | 12 mm
COc1ccccc1Cc1cc(-c2ccccc2)n[nH]/c1=N/N=C/c1ccc(OCCOc2ccc(C=O)cc2)cc1 | 12 mm | 13 mm | 12 mm | 14 mm
COc1ccc(-c2cc(Cc3ccccc3OC)/c(=N/N=C/c3ccc(OC(C)=O)c(OC)c3)[nH]n2)cc1 | 13 mm | 12 mm | 15 mm | 14 mm
COc1ccc(-c2cc(Cc3ccccc3OC)/c(=N/N=C(\c3ccccc3)c3ccccc3C(=O)O)[nH]n2)cc1 | 17 mm | 17 mm | 16 mm | 18 mm
COc1ccc(-c2cc(Cc3ccccc3OC)/c(=N/N=C/c3ccc(O)c(OC)c3)[nH]n2)cc1 | 12 mm | 13 mm | 12 mm | 12 mm
COc1ccc(-c2cc(Cc3ccccc3OC)/c(=N/N=C/C(O)C(O)C(O)CO)[nH]n2)cc1 (configuration not stated) | 12 mm | 11 mm | 12 mm | 12 mm
COc1ccccc1Cc1cc(-c2ccccc2)n[nH]/c1=N\N=C(C)C | 16 mm | 15 mm | 15 mm | 16 mm
COc1ccccc1Cc1cc(-c2ccc(C)cc2)n[nH]/c1=N/N=C/C(OC(C)=O)C(OC(C)=O)C(COC(C)=O)OC(C)=O (configuration not stated) | 13 mm | 12 mm | 13 mm | 13 mm
COc1ccccc1Cc1cc(-c2ccc(C)cc2)n[nH]\c1=N/N=C(C)/C(C)=N/N=c1/[nH]nc(-c2ccc(C)cc2)cc1Cc1ccccc1OC | 13 mm | 14 mm | 13 mm | 14 mm
COc1ccc(-c2cc(Cc3ccccc3OC)/c(=N\N=C\C(OC(C)=O)C(OC(C)=O)C(OC(C)=O)C(COC(C)=O)OC(C)=O)[nH]n2)cc1 (configuration not stated) | 14 mm | 13 mm | 14 mm | 13 mm
COc1ccccc1Cc1cc(-c2ccccc2)n[nH]/c1=N/N=C/c1cc(OC)c(OCCOc2c(OC)cc(C=O)cc2OC)c(OC)c1 | 13 mm | 14 mm | 12 mm | 14 mm
COc1ccccc1Cc1cc(-c2ccccc2)n[nH]/c1=N\N=C(c1ccccc1)c1ccccc1 | 13 mm | 13 mm | 12 mm | 13 mm
COc1ccc(-c2cc(Cc3ccccc3OC)/c(=N\N=C\c3ccc(OCCOc4ccc(C=O)cc4OC)c(OC)c3)[nH]n2)cc1 | 10 mm | 10 mm | 11 mm | 10 mm
COc1ccccc1Cc1cc(-c2ccccc2)n[nH]/c1=N\N=C(/C)c1ccccc1 | 13 mm | 12 mm | 12 mm | 13 mm
COc1ccccc1Cc1cc(-c2ccc(Cl)cc2)n[nH]/c1=N\N=C\C(O)C(O)C(O)CO (configuration not stated) | 17 mm | 15 mm | 16 mm | 16 mm
COc1ccc(-c2cc(Cc3ccccc3OC)/c(=N/N=C(\C)C(C)=O)[nH]n2)cc1 | 13 mm | 13 mm | 13 mm | 13 mm
COc1ccc(-c2cc(Cc3ccccc3OC)/c(=N/N=C/C(O)C(O)C(O)C(O)CO)[nH]n2)cc1 (configuration not stated) | 15 mm | 14 mm | 15 mm | 16 mm
CN(C)[C@@H]1C(O)=C(C(N)=O)C(=O)[C@@]2(O)C(O)=C3C(=O)c4c(O)cccc4[C@@](C)(O)[C@H]3C[C@@H]12 [TETRACYCLINE] | 26 mm | 24 mm | 22 mm | 20 mm
